According to ChEMBL document CHEMBL4028872, “Structure-Activity Relationship, Pharmacological Characterization, and Molecular Modeling of Noncompetitive Inhibitors of the Betaine/γ-Aminobutyric Acid Transporter 1 (BGT1)” (J Med Chem, 2017):

Assays:
Type in all cases: cell-based
[1] = biological target: Sodium- and chloride-dependent GABA transporter 1 (Mus musculus, UniProt P31648); experiment: Inhibition of mouse GAT1 expressed in HEK293 cells assessed as reduction in [3H]GABA uptake after 3 mins by scintillation counting method
Summary of the method: (§1)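 HEK293 lines stably expressing a single mouse GAT subtype, kept under blasticidin-S (5 µg/mL) selection. Cells were assayed about 24 h after plating with 30 nM [3H]GABA plus varying compound concentrations for 3 min at 37 °C in HBSS buffered with 20 mM HEPES (1 mM CaCl2, 1 mM MgCl2, pH 7.4). Cells were washed ice-cold and radioactivity counted. IC50 came from sigmoidal variable-slope fits.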

GABA transporter 3 = biological target: T1, GABA transporter 3 (Mus musculus, UniProt P31649); experiment: Inhibition of mouse GAT2 expressed in HEK293 cells assessed as reduction in [3H]GABA uptake after 3 mins by scintillation counting method
T1 sequence (P31649 whole entry): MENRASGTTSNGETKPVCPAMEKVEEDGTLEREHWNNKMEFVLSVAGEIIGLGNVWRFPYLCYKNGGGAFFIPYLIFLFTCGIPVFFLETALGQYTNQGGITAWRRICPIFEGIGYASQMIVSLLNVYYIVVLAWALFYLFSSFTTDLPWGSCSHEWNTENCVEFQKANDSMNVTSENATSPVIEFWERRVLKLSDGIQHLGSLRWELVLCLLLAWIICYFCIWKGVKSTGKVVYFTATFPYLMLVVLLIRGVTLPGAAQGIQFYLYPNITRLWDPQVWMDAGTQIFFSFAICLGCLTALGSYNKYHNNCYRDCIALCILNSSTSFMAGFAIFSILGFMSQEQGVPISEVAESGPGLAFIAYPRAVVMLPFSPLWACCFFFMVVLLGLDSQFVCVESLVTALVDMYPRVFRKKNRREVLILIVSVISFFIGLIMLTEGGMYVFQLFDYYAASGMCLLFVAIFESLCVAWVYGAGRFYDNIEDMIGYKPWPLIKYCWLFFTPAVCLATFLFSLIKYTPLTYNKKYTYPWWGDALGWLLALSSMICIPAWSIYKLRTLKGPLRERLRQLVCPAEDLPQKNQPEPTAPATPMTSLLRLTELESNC
Summary of the method: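 HEK293 cells stably expressing mouse GAT2 were kept under blasticidin-S (5 µg/mL) selection. Ice-cold washes preceded scintillation counting. IC50 came from a variable-slope sigmoidal fit.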

GABA transporter 2 = biological target: T2, GABA transporter 2 (Mus musculus, UniProt P31651); experiment: Inhibition of mouse BGT1 expressed in HEK293 cells assessed as reduction in [3H]GABA uptake after 3 mins by scintillation counting method; details: read-out: IC50; summary of the method: as §1
T2 sequence (P31651 whole entry): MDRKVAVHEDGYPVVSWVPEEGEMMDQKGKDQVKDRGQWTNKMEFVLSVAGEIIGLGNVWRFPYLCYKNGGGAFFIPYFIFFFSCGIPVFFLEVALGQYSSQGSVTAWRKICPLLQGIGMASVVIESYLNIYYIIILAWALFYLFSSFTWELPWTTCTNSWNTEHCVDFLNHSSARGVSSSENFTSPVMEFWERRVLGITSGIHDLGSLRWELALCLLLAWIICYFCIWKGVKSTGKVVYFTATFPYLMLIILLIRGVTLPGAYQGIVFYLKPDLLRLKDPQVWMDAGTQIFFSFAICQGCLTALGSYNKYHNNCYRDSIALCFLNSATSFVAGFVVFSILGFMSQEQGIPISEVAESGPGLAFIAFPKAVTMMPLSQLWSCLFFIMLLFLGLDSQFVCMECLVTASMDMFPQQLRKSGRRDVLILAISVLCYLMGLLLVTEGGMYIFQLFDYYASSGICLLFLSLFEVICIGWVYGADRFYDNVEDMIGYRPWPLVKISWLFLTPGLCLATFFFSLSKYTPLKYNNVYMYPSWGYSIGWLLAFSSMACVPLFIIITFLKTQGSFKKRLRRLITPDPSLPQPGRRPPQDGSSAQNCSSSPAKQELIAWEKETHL

[2] = biological target: Sodium- and chloride-dependent GABA transporter 1 (Homo sapiens, UniProt P30531); details: read-out: IC50
Sodium- and chloride-dependent GABA transporter 1 (Homo sapiens, UniProt P30531), sequence (P30531 whole entry): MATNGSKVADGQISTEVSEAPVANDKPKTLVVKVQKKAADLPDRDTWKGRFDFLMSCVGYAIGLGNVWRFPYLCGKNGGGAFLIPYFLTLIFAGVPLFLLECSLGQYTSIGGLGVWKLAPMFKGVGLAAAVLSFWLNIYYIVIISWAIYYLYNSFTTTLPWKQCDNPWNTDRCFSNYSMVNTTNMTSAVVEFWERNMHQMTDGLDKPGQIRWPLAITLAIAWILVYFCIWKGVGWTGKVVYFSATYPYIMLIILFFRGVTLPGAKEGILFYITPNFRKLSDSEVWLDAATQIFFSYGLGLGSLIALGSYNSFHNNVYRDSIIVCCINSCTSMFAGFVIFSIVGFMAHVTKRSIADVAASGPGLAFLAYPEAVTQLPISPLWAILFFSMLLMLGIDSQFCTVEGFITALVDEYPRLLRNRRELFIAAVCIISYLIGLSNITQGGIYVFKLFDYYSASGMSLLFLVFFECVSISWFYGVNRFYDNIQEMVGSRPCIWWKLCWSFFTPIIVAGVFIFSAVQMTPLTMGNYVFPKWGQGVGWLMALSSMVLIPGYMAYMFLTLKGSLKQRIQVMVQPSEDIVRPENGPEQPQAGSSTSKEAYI

| SMILES | IC50 [1] | IC50 (GABA transporter 3) | IC50 (GABA transporter 2) | IC50 [2] |
| --- | --- | --- | --- | --- |
| COC(=O)c1cccc(CN2CCC(NC(=O)c3ccc(Cl)nc3Cl)CC2)c1 | > 300 µM | > 300 µM | > 300 µM | – |
| NC(=O)c1cccc(CN2CCC(NC(=O)c3ccc(Cl)nc3Cl)CC2)c1 | > 300 µM | > 300 µM | > 300 µM | – |
| COc1cccc(CN2CCC(NC(=O)c3ccncc3)CC2)c1 | > 1000 µM | > 1000 µM | > 1000 µM | – |
| O=C(NC1CCN(Cc2cc(Cl)cc(Cl)c2)CC1)c1ccc(Cl)cc1Cl | > 300 µM | > 300 µM | > 300 µM | – |
| O=C(NC1CCN(Cc2cccs2)CC1)c1ccc(Cl)nc1Cl | > 300 µM | > 300 µM | > 300 µM | – |
| COc1cccc(CN2CCC(NC(=O)c3ccc(Cl)nc3)CC2)c1 | > 1000 µM | 540 µM | 115 µM | – |
| O=C(NC1CCN(Cc2cccc(Cl)c2)CC1)c1ccc(Cl)cc1Cl | > 300 µM | > 300 µM | > 300 µM | – |
| O=C(OC1CCN(Cc2ccccc2)CC1)c1ccccc1 | – | 349 µM | 106 µM | > 1000 µM |
| O=C(NC1CCN(Cc2ccccc2)CC1)c1ccc(Cl)cc1 | > 1000 µM | 590 µM | 77 µM | – |
| O=C(NC1CCN(Cc2ccc3c(c2)OCO3)CC1)c1ccc(Cl)nc1Cl | > 300 µM | > 300 µM | 60 µM | – |
| COc1cccc(CN2CCC(NC(=O)c3ccc(Cl)cc3Cl)CC2)c1 | > 200 µM | > 200 µM | 26 µM | – |
| O=C(NC1CCN(Cc2cccc(OC(F)(F)F)c2)CC1)c1ccc(Cl)cc1Cl | > 1000 µM | > 1000 µM | 160 µM | – |
| O=C(NC1CCN(Cc2ccccc2)CC1)c1cccnc1Cl | > 1000 µM | > 1000 µM | 1650 µM | – |
| O=C(NC1CCN(Cc2ccccc2)CC1)c1cccnc1 | > 1000 µM | > 1000 µM | > 1000 µM | – |
| O=C(NC1CCN(Cc2cccc(F)c2)CC1)c1ccc(Cl)cc1Cl | > 1000 µM | > 1000 µM | 34 µM | – |
| Clc1ccc(CNC2CCN(Cc3ccccc3)CC2)c(Cl)c1 | – | > 400 µM | 112 µM | > 400 µM |
| O=C(NC1CCN(Cc2ccc(-c3ccccc3)cc2)CC1)c1ccc(Cl)nc1Cl | > 300 µM | > 300 µM | > 300 µM | – |
| COc1cccc(CN2CCC(NC(=O)c3cccnc3Cl)CC2)c1 | > 1000 µM | > 1000 µM | 1670 µM | – |

| SMILES | IC50 [1] | IC50 (GABA transporter 3) | IC50 (GABA transporter 2) | IC50 [2] |
| --- | --- | --- | --- | --- |
| O=C(NC1CCN(Cc2ccccc2)CC1)c1ccccc1Cl | > 400 µM | > 400 µM | 151 µM | – |
| O=C(NC1CCN(Cc2c[nH]c3ccccc23)CC1)c1ccc(Cl)nc1Cl | > 300 µM | > 300 µM | 58 µM | – |
| O=C(NC1CCN(Cc2ccccc2)CC1)c1cnccc1Cl | > 1000 µM | 150 µM | 39 µM | – |
| O=C(NC1CCN(Cc2ccc(OC(F)(F)F)cc2)CC1)c1ccc(Cl)cc1Cl | > 1000 µM | > 1000 µM | > 1000 µM | – |
| COc1cccc(CN2CCC(NC(=O)c3cccs3)CC2)c1 | > 400 µM | > 400 µM | 390 µM | – |
| O=C(NC1CCN(Cc2ccccc2)CC1)c1cccs1 | > 400 µM | > 400 µM | 179 µM | – |
| O=C(OC1CCN(Cc2ccccc2)CC1)c1ccc(Cl)cc1Cl | – | > 1000 µM | > 1000 µM | > 1000 µM |
| COc1cc(CN2CCC(NC(=O)c3ccc(Cl)cc3Cl)CC2)cc(OC)c1 | > 1000 µM | 1200 µM | 30 µM | – |
| COc1cccc(CN2CCC(NC(=O)c3cccnc3)CC2)c1 | > 1000 µM | > 1000 µM | > 1000 µM | – |
| Cc1cccc(CN2CCC(NC(=O)c3ccc(Cl)cc3Cl)CC2)c1 | > 300 µM | > 300 µM | > 300 µM | – |
| O=C(O)c1cccc(CN2CCC(NC(=O)c3ccc(Cl)nc3Cl)CC2)c1 | > 300 µM | > 300 µM | > 300 µM | – |
| O=C(NC1CCN(Cc2cccc(OCCO)c2)CC1)c1ccc(Cl)nc1Cl | > 300 µM | > 300 µM | > 300 µM | – |
| O=C(NC1CCN(Cc2cccc(O)c2)CC1)c1ccc(Cl)nc1Cl | > 300 µM | > 300 µM | > 300 µM | – |
| Cc1cc(C)cc(CN2CCC(NC(=O)c3ccc(Cl)cc3Cl)CC2)c1 | > 300 µM | > 300 µM | > 300 µM | – |
| O=C(NC1CCN(Cc2ccccc2)CC1)c1ccncc1 | > 1000 µM | > 1000 µM | 1150 µM | – |
| O=C(NC1CCN(Cc2cccc([N+](=O)[O-])c2)CC1)c1ccc(Cl)nc1Cl | > 300 µM | > 300 µM | > 300 µM | – |
| O=C(NC1CCN(Cc2ccccc2)CC1)c1ccnc(Cl)c1 | > 1000 µM | > 1000 µM | 300 µM | – |
